Assay results reported in ChEMBL document CHEMBL4177600, “Identification of novel PI3K inhibitors through a scaffold hopping strategy” (Bioorg Med Chem Lett, 2017).
≈ marks a conversion by molar mass, not a printed value. Blank lines part the entries; values can stand above or below the compound they belong to.

Assays:
[1] = Volume of distribution in BALB-C mouse at 5 mg/kg, iv by LC-MS/MS analysis; assay type: ADME, organism-based; settings: in vivo
In short: (§1)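 BALB-C mice dosed IV in 10% NMP/50% PEG300/40% saline or PO in 10% NMP/90% PEG300. Plasma sampled at 6 (IV) or 8 (PO) time points and quantified by LC/MS/MS. Parameters come from a bicompartmental model fit; values are means of 3 independent samples. Plasma levels were compared with AKT-P EC50 from U2OS cells converted to ng/ml.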

[2] = target: PI3-kinase p110-alpha/p85-alpha (Homo sapiens, UniProt P42336); test: Inhibition of full-length human P110alpha (1 to 1068 residues)/N-terminal GST-fused p85alpha (1 to 724 residues) expressed in baculovirus expression system by ADP Hunter assay; settings: read-out: Ki(app)
[3] = target: PI3-kinase p110-delta/p85-alpha (Homo sapiens, UniProt O00329); test: Inhibition of recombinant human full-length N-terminal His6-tagged p110delta/human full-length p85alpha expressed in baculovirus infected Sf21 insect cells using PIP2 as substrate by HTRF assay; settings: read-out: Ki(app)
CYP2C19 = CYP2C19 (Homo sapiens, UniProt P33261); test: Inhibition of CYP2C19 (unknown origin) at 10 uM relative to control; assay type: ADME
In short: (§2)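 CYP1A2, 2C9, 2C19, 2D6 and 3A4 inhibition measured at 10 µM test compound in duplicate; percent inhibition reported.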

[4] = Half-life in BALB-C mouse at 10 mg/kg, po by LC-MS/MS analysis; assay type: ADME, organism-based; settings: in vivo
In short: (§3)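 BALB-C mice dosed IV (10% NMP/50% PEG300/40% saline) or PO (10% NMP/90% PEG300). Plasma sampled at 6 (IV) or 8 (PO) time points; compound measured by LC/MS/MS. Parameters from bicompartmental model fit; each value is the mean of 3 independent samples.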

CYP3A4 = CYP3A4 (Homo sapiens, UniProt P08684); test: Inhibition of CYP3A4 (unknown origin) at 10 uM relative to control; assay type: ADME; in short: as §2
U2OS = test: Inhibition of AKT phosphorylation in human U2OS cells
[5] = AUC (infinity) in BALB-C mouse at 5 mg/kg, iv by LC-MS/MS analysis; assay type: ADME, organism-based; set-up: dose 5 mg/kg, time infinity, route intravenous; settings: in vivo; in short: as §3
[6] = Oral bioavailability in BALB-C mouse at 10 mg/kg by LC-MS/MS analysis; assay type: ADME, organism-based; settings: in vivo; in short: as §1
[7] = Clearance in BALB-C mouse at 5 mg/kg, iv by LC-MS/MS analysis; assay type: ADME, organism-based; settings: in vivo
In short: (§4)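 Mice (BALB-C) given IV dose in 10% NMP/50% PEG300/40% saline; plasma sampled at 6 times, levels by LC/MS/MS.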

[8] = Stability in mouse liver microsomes assessed as parent compound remaining at 0.5 uM after 30 mins by LC-MS/MS analysis; assay type: ADME, microsome; settings: read-out: Stability
In short: (§5)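 Single time-point stability assay: 0.5 µM compound, 0.5 mg/ml human or mouse liver microsomes in 0.1 M potassium phosphate pH 7.4, with NADPH-regenerating system, 30 min at 37 °C with shaking. Reaction quenched with acetonitrile/0.1% formic acid and centrifuged; supernatant analysed by LC-MS/MS. Reported as percent remaining; duplicates.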

CYP2D6 = CYP2D6 (Homo sapiens, UniProt P10635); test: Inhibition of CYP2D6 (unknown origin) at 10 uM relative to control; assay type: ADME; in short: as §2
PI3K p110 beta/p85 alpha = PI3K p110 beta/p85 alpha (Homo sapiens, UniProt P42338); test: Inhibition of p110beta/85alpha (unknown origin) using PIP2 as substrate by HTRF assay; assay type: protein-complex assay; settings: read-out: Ki(app)
[9] = Tmax in BALB-C mouse at 10 mg/kg, po by LC-MS/MS analysis; assay type: ADME, organism-based; settings: in vivo; in short: as §1
[10] = target: Voltage-gated inwardly rectifying potassium channel KCNH2 (Homo sapiens, UniProt Q12809); test: Inhibition of human ERG by Tracer Red dye based fluorescence polarization assay
In short: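 hERG binding measured with Predictor hERG kit per kit instructions, read by fluorescence polarization.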

[11] = AUC (infinity) in BALB-C mouse at 10 mg/kg, po by LC-MS/MS analysis; assay type: ADME, organism-based; set-up: dose 10 mg/kg, time infinity, route oral; settings: in vivo; in short: as §3
[12] = Half-life in BALB-C mouse at 5 mg/kg, iv by LC-MS/MS analysis; assay type: ADME, organism-based; settings: in vivo; in short: as §3
[13] = Stability in human liver microsomes assessed as parent compound remaining at 0.5 uM after 30 mins by LC-MS/MS analysis; assay type: ADME, microsome; settings: read-out: Stability; in short: as §5
[14] = Inhibition of PI3K in serum-stimulated human U2OS cells assessed as decrease in AKT1 phosphorylation at S473 by C-ELISA; assay type: cell-based
In short: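 U2OS osteosarcoma cells grown in 0.1% FBS, then serum-stimulated; endogenous phospho-Akt1 (Ser473) quantified by cell ELISA with chemiluminescent substrate. EC50 from sigmoid dose-response fit; two independent experiments in duplicate.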

Mus musculus [15] = test: Time at which plasma concentration stays above cellular EC50 for inhibition of AKT phosphorylation in BALB-C mouse at 10 mg/kg, po measured up to 24 hrs by LC-MS/MS analysis; assay type: organism-based; settings: in vivo; in short: as §1
[16] = Kinetic solubility of the compound in phosphate buffered saline at pH 7.4 at 1 to 2 mg measured after 24 hrs by HPLC analysis; assay type: physicochemical; settings: read-out: Kinetic_solubility
In short: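 Solid compound (1–2 mg) in 1 mL PBS, pH 7.4, inverted in test tubes for 24 h. Samples centrifuged, supernatant analysed by HPLC with diode-array detection, with peak area compared to a standard of known concentration. LC-MS/MS used when UV signal was too low or the chromophore poor. Reported in µM.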

[17] = target: Phosphatidylinositol 4,5-bisphosphate 3-kinase catalytic subunit gamma isoform (Homo sapiens, UniProt P48736); test: Inhibition of recombinant full-length human N-terminal His6-tagged p110gamma expressed in baculovirus infected Sf21 insect cells using PIP2 as substrate by HTRF assay; settings: read-out: Ki(app)
[18] = target: Serine/threonine-protein kinase mTOR (Homo sapiens, UniProt P42345); test: Inhibition of recombinant human GST-tagged mTOR catalytic domain (1360 to 2549 residues) expressed in baculovirus expression system by AlexaFluor647-labeled kinase tracer 314 based LanthaScreen assay
[19] = Permeability of the compound at 300 uL after 5 hrs by PAMPA; assay type: ADME; settings: read-out: permeability
In short: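 Pre-coated PAMPA plates with a tri-layer phospholipid membrane. Donor held compound in PBS at the highest concentration soluble in PBS; acceptor was PBS. Incubated 5 h at room temperature, with propranolol and sorafenib (10 µM) as high and low permeability controls. Donor and acceptor concentrations measured by LC-MS/MS; Pe (10^-6 cm/s) calculated from acceptor/equilibrium concentrations, 0.3 cm² area and well volumes.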

CYP2C9 = CYP2C9 (Homo sapiens, UniProt P11712); test: Inhibition of CYP2C9 (unknown origin) at 10 uM relative to control; assay type: ADME; in short: as §2
[20] = Cmax in BALB-C mouse at 10 mg/kg, po by LC-MS/MS analysis; assay type: ADME, organism-based; set-up: dose 10 mg/kg, route oral; settings: in vivo; in short: as §3
Mus musculus [21] = test: Clearance in BALB-C mouse at 5 mg/kg, iv by LC-MS/MS analysis relative to hepatic blood flow; assay type: ADME, organism-based; settings: in vivo
CYP1A2 = target: T1, CYP1A2 (Homo sapiens, UniProt P05177); test: Inhibition of CYP1A2 (unknown origin) at 10 uM relative to control; assay type: ADME; in short: as §2
T1 sequence (P05177 whole entry): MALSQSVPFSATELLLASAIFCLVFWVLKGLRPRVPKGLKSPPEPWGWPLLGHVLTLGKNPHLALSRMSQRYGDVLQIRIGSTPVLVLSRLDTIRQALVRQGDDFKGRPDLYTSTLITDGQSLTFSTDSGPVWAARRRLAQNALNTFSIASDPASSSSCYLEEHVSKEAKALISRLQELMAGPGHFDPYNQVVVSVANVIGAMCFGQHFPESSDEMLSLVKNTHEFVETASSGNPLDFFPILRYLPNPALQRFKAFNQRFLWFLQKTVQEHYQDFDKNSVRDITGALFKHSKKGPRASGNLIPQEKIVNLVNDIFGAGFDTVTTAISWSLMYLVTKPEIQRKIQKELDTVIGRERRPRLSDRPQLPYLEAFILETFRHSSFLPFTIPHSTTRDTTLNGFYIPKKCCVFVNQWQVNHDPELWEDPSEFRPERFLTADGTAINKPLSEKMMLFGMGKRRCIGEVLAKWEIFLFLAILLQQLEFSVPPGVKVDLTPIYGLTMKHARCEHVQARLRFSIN

[22] = AUC (infinity) in BALB-C mouse at 8 mg/kg, iv by LC-MS/MS analysis; assay type: ADME, organism-based; set-up: dose 8 mg/kg, time infinity, route intravenous; settings: in vivo; in short: as §3
[23] = Oral bioavailability in BALB-C mouse at 8 mg/kg by LC-MS/MS analysis; assay type: ADME, organism-based; settings: in vivo; in short: as §1
Mus musculus [24] = test: Clearance in BALB-C mouse at 8 mg/kg, iv by LC-MS/MS analysis relative to hepatic blood flow; assay type: ADME, organism-based; settings: in vivo
[25] = AUC (infinity) in BALB-C mouse at 8 mg/kg, po by LC-MS/MS analysis; assay type: ADME, organism-based; set-up: dose 8 mg/kg, route oral, time infinity; settings: in vivo; in short: as §3
[26] = Tmax in BALB-C mouse at 8 mg/kg, po by LC-MS/MS analysis; assay type: ADME, organism-based; settings: in vivo; in short: as §1
[27] = Volume of distribution in BALB-C mouse at 8 mg/kg, iv by LC-MS/MS analysis; assay type: ADME, organism-based; settings: in vivo; in short: as §1
[28] = Clearance in BALB-C mouse at 8 mg/kg, iv by LC-MS/MS analysis; assay type: ADME, organism-based; settings: in vivo; in short: as §4
[29] = Half-life in BALB-C mouse at 8 mg/kg, iv by LC-MS/MS analysis; assay type: ADME, organism-based; settings: in vivo; in short: as §3
[30] = Half-life in BALB-C mouse at 8 mg/kg, po by LC-MS/MS analysis; assay type: ADME, organism-based; settings: in vivo; in short: as §3
[31] = Cmax in BALB-C mouse at 8 mg/kg, po by LC-MS/MS analysis; assay type: ADME, organism-based; set-up: dose 8 mg/kg, route oral; settings: in vivo; in short: as §3

Sequence of CYP3A4 (P08684 whole entry): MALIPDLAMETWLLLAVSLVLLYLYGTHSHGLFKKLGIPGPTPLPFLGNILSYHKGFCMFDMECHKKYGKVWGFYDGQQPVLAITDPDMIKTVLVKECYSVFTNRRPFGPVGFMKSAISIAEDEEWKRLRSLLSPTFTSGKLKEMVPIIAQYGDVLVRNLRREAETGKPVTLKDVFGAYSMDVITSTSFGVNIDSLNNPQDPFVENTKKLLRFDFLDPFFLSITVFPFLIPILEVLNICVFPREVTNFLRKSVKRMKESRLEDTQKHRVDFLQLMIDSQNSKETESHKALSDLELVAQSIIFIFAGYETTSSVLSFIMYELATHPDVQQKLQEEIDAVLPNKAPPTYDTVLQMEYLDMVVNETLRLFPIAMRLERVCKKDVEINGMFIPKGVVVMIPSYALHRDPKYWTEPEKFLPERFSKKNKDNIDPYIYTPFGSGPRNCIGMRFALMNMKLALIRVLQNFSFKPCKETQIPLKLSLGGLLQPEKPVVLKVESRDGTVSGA
Sequence of CYP2C9 (P11712 whole entry): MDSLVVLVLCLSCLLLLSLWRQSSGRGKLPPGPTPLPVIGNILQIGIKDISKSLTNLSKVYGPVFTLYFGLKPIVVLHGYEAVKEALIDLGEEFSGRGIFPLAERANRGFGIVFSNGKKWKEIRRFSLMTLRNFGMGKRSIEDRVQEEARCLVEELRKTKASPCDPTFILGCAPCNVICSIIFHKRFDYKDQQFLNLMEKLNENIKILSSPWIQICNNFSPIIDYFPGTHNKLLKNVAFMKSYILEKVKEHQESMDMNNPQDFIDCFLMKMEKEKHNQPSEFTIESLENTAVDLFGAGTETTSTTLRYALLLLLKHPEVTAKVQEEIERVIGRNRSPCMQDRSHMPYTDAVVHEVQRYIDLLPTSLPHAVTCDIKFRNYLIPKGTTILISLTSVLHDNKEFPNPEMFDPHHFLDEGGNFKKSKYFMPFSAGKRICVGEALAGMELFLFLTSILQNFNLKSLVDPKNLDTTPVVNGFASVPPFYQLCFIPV
Sequence of CYP2C19 (P33261 whole entry): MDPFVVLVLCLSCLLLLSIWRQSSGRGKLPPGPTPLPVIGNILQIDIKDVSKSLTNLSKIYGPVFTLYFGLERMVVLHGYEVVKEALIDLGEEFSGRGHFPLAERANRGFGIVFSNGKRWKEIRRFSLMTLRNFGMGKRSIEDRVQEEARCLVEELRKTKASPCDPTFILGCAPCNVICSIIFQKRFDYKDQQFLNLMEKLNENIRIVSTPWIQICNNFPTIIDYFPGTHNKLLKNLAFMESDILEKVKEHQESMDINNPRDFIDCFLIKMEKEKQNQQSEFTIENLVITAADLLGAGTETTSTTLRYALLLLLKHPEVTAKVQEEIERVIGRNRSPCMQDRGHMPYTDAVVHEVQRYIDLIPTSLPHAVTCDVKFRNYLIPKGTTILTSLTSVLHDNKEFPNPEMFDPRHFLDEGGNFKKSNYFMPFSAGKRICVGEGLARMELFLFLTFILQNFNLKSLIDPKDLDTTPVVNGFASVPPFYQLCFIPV
Sequence of CYP2D6 (P10635 whole entry): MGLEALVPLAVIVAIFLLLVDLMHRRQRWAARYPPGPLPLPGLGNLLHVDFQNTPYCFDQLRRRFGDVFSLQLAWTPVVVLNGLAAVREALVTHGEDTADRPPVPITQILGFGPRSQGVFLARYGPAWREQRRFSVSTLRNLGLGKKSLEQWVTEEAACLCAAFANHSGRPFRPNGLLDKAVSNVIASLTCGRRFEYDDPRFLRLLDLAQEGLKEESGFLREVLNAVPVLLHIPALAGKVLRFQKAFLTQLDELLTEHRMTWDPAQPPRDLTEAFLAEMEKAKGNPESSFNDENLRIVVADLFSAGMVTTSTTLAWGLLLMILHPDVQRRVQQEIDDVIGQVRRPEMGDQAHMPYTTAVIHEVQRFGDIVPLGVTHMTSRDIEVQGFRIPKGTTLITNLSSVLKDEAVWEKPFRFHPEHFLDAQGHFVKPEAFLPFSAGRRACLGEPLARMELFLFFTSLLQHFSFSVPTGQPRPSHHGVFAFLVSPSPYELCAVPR
Sequence of PI3-kinase p110-delta/p85-alpha (P27986 whole entry): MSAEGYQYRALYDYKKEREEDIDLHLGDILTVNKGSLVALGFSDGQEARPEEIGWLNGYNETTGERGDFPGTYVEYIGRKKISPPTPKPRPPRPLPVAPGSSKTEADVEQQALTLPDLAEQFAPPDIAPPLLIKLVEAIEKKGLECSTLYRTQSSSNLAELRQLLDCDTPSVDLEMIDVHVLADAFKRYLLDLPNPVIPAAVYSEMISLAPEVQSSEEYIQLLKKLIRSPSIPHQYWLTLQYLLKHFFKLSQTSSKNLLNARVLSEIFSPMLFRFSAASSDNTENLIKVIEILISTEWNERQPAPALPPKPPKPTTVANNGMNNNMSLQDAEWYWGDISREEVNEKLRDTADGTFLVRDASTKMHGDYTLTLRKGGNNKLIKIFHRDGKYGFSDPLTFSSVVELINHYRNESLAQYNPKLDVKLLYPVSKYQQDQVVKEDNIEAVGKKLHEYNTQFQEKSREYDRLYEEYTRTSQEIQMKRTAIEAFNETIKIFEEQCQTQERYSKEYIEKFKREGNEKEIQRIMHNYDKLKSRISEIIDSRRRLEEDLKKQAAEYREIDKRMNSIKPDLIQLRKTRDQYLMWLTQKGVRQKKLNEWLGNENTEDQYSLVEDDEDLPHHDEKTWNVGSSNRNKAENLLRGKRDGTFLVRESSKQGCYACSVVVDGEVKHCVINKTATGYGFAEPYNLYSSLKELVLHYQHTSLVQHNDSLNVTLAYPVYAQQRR
Sequence of PI3-kinase p110-delta/p85-alpha (O00329 whole entry): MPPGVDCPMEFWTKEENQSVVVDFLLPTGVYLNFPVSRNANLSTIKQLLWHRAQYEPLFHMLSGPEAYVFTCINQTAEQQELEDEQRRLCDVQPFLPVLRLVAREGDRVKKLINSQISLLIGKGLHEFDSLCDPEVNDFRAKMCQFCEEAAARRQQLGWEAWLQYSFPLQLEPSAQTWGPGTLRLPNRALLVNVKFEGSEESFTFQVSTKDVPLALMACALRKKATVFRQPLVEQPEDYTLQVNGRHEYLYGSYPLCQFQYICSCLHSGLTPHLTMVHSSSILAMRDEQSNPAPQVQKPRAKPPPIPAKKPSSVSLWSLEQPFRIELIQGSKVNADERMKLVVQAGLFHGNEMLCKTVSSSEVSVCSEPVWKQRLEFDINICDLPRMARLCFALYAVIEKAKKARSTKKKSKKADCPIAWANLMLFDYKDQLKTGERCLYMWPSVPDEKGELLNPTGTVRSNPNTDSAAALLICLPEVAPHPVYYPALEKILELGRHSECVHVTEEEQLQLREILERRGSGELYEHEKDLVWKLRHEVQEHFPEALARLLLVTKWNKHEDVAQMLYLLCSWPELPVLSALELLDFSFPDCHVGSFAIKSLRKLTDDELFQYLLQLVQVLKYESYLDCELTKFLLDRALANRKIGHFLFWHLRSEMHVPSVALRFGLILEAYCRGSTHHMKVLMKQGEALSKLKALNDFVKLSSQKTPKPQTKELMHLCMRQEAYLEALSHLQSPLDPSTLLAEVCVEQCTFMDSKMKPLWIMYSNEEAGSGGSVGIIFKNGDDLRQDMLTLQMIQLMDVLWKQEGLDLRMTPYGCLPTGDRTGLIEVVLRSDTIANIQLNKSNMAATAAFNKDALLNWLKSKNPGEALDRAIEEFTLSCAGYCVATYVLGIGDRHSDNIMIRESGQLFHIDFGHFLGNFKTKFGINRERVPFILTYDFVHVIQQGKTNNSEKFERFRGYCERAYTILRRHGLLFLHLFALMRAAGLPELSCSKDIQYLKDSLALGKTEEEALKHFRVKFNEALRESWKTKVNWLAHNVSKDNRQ
Sequence of PI3K p110 beta/p85 alpha (P27986 whole entry): as the sequence (P27986 whole entry) above
Sequence of PI3K p110 beta/p85 alpha (P42338 whole entry): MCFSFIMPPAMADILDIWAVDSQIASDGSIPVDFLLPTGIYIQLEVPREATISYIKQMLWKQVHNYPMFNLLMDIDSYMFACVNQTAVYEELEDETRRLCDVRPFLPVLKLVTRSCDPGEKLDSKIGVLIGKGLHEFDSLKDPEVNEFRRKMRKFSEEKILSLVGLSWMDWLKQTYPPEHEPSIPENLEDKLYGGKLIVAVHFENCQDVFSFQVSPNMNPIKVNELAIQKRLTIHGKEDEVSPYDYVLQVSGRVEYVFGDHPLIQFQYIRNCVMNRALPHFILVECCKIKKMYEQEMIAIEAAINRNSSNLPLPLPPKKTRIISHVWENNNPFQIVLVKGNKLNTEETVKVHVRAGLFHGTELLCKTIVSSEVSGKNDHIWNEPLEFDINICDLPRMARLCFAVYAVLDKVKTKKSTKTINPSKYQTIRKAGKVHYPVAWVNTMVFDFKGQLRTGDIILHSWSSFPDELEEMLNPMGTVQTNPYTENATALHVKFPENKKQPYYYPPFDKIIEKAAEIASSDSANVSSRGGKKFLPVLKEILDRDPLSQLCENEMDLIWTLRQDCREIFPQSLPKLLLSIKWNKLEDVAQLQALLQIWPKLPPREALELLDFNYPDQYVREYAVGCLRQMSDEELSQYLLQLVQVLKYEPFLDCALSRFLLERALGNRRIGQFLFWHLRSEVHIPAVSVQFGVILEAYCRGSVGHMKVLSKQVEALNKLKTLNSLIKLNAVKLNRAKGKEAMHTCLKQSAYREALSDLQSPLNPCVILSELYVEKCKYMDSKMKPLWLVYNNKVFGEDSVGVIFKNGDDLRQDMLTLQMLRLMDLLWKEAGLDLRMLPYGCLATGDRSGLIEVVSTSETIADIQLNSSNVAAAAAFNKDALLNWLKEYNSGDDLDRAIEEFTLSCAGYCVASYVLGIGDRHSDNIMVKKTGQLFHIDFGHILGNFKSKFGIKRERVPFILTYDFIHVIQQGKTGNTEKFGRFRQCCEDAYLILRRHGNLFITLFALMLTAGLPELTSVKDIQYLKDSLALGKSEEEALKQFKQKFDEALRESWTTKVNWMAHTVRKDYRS

Vd [1]: 1.24 L/kg
Ki [2]: 2.1 nM
Ki [3]: 8.4 nM
inhibition at 10 µM (CYP2C19): < 25%
half-life [4]: 3.22 h
inhibition at 10 µM (CYP3A4): < 25%
EC50 (U2OS): 0.01753 µg/mL (≈ 0.0345 µM)
AUC(0-inf) [5]: 8100 ng·h/mL
bioavailability [6]: 43.1%
clearance [7]: 12.5 mL/min/kg
remaining at 0.5 h, 0.5 µM [8]: 100%
inhibition at 10 µM (CYP2D6): < 25%
Ki (PI3K p110 beta/p85 alpha): 71.9 nM
Tmax [9]: 0.5 h
AUC(0-inf) [11]: 6980 ng·h/mL
half-life [12]: 0.61 h
remaining at 0.5 h, 0.5 µM [13]: 100%
EC50 [14]: 34.5 nM
Time (Mus musculus [15]): > 12 h
solubility kinetic at 24 h [16]: 100 µM (≈ 50.8 µg/mL)
Ki [17]: 16.7 nM
IC50 [18]: 5410 nM
Papp at 5 h [19]: 1.51 ×10⁻⁶ cm/s
inhibition at 10 µM (CYP2C9): < 25%
Cmax [20]: 1370 ng/mL
CL (Mus musculus [21]): < 50%
inhibition at 10 µM (CYP1A2): < 25%
SMILES: CS(=O)(=O)N1CCN(Cc2cc3c(N4CCOCC4)nc(-c4cnc(N)nc4)c(Cl)n3n2)CC1
IC50 [10]: > 30000 nM

AUC(0-inf) [22]: 14200 ng·h/mL
inhibition at 10 µM (CYP2C19): < 25%
bioavailability [23]: 88.6%
CL (Mus musculus [24]): < 50%
inhibition at 10 µM (CYP3A4): < 25%
AUC(0-inf) [25]: 12600 ng·h/mL
Tmax [26]: 1 h
remaining at 0.5 h, 0.5 µM [8]: 100%
Vd [27]: 0.8 L/kg
clearance [28]: 9.33 mL/min/kg
inhibition at 10 µM (CYP2D6): < 25%
remaining at 0.5 h, 0.5 µM [13]: 100%
half-life [29]: 1.36 h
half-life [30]: 8.38 h
solubility kinetic at 24 h [16]: 50 µM (≈ 23.7 µg/mL)
Cmax [31]: 1130 ng/mL
IC50 [18]: 4880 nM
Papp at 5 h [19]: 0.26 ×10⁻⁶ cm/s
inhibition at 10 µM (CYP2C9): < 25%
inhibition at 10 µM (CYP1A2): < 25%
SMILES: CS(=O)(=O)N1CCN(Cc2cn3cc(-c4cnc(N)nc4)nc(N4CCOCC4)c3n2)CC1
